Assay outcomes: PubChem BioAssay, Sanford-Burnham Center for Chemical Genomics
SENP8 block-1 – inhibitors of human SENP8 protease; inhibition, % at 20 µM; AID 602440; hit rate 0.64% among 360,000; recombinant SENP8, Nedd8 substrate fluorescence; Q96LD8; in the data active = inhibition mostly above about 40%, no sharp cut-off; inactive = mostly below about 27%
Target sequence (Q96LD8 whole entry, looked up): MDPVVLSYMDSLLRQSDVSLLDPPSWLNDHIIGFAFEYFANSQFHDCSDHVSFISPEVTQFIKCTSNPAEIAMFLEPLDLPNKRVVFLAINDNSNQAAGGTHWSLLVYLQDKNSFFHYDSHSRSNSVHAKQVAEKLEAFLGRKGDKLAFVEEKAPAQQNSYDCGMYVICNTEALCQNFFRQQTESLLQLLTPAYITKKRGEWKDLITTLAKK
SENP1 FRET inh – blocks the human SENP1 SUMO protease catalytic domain; recombinant SENP1 catalytic domain, CyPet-SUMO1-YPet FRET cleavage; inhibition, % at 10 µM; hit rate 0.21% among 360,000; Q9P0U3;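 active = inhibition at least 30% at 10 µM, raw YFP signal under a set limit, fluorescence ratio 0.5 to 1.5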;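 also: 0% = enzyme with DMSO and 100% = no enzyme wells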
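material = recombinant human SENP1 catalytic domain, His6-tagged | quantity = 20 pM enzyme | reagent = 25 nM SUMO1 FRET substrate | compound dosing = 10 µM single point, 0.5% DMSO | timing = 50 min enzyme reaction, room temperature, light-protected | detection = FRET, CFP and YFP emission | control set = no-enzyme low, enzyme-DMSO high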
SENP8 block-2 – SENP8 protease inhibition. purified SENP8, Z-RLRGG-aminoluciferin cleavage, luminescence. Q96LD8. hit rate 1.2% among 330,000. inhibition, % at 10 µM. AID 2540; in the data active = inhibition above about 50%
SENP7 inh – SENP7 protease inhibition; Q9BQF6; recombinant SENP7, Z-RLRGG-aminoluciferin luminescence, 40 min; inhibition, % at 5 µM; hit rate 1.5% among 330,000; AID 434973;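 active = inhibition above about 50% at the single test dose, limit read from the data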;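 also: plate controls were DMSO with enzyme for no effect and no enzyme buffer wells for full effect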
Target sequence (Q9BQF6 706-1050 limits assumed): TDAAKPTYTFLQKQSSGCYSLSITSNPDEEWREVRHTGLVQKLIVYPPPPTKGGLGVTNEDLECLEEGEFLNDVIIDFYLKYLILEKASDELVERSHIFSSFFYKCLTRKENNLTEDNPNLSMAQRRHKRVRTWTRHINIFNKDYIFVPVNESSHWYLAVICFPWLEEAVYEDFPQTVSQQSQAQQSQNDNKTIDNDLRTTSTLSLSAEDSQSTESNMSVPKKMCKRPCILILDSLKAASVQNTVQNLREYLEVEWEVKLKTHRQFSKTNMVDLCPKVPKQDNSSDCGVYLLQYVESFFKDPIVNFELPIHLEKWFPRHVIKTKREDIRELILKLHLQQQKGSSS
SENP6 inh – inhibitors of human SENP6 protease; Q9GZR1; Recombinant SENP6 catalytic domain, aminoluciferin luminescence; inhibition, % at 10 µM; hit rate 1.8% among 330,000;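 active = inhibition above about 50% at the single tested dose, limit read from the data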;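 also: plate controls were DMSO wells with enzyme for no effect and DMSO wells lacking enzyme for full effect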
Starred values were filed as active, the others as inactive; i = inactive; nt = no result shown. Compounds with a hit are over-represented: about 2.5% of the library has one in this group of screens.

SMILES	SENP8 block-1	SENP1 FRET inh	SENP8 block-2	SENP7 inh	SENP6 inh
Cc1ccc(-c2cn3nc(C)c(C)nc3n2)cc1	-292	-19	53*	8	16
CC1=NN(c2ccccc2)C(=O)/C1=C\c1cc(C)n(C)c1C	44*	5	3	-2	15
Cc1ccc([N+](=O)[O-])cc1NC(=O)CSc1nnc(C)n1CC1CCCO1 (stereo not drawn)	2	2	1	-4	7
Cn1c(O)c(/C=N/NC(=O)c2cc3ccccc3cc2O)c2ccccc21	-251	-25	93*	11	97*
CC1(C)CC(=O)c2c(O)cc(O)cc2O1	11	1	2	4	-8
CN(C)C(/C=C/Nc1ccc(F)cc1)=C(C#N)C#N	7	0	5	-3	-2
Nc1n[nH]c(N)c1N=Nc1ccccc1F	34*	1	-6	0	-12
COCCOCCn1c(/C=C/c2ccccc2)nc2ccccc21	-381	1	61*	38	74*
Cc1ccc(-c2cn3cccc(C)c3n2)cc1	-207	-3	nt	nt	nt
CC(=O)c1ccc(N=Nc2c(C)[nH]n(-c3ccccc3)c2=O)cc1	48*	1	-1	2	-6
Cc1[nH]n(-c2ccccc2)c(=O)c1C=Nc1ccc(S(=O)(=O)Nc2nccs2)cc1	44*	3	-4	-2	2
COc1ccc(-c2csc(-c3ccc(O)cc3)n2)cc1	-25	2	-11	2	-2
COC(=O)C1=C(C(=O)OC)SC(=C2C(=S)C(C)(C)N(C(=O)CC(C)C)c3ccccc32)S1	59*	2	5	17	-8
NC(N)=NN=C(c1ccc(F)cc1)c1ccc(C(F)(F)F)cc1	17	0	nt	nt	nt
C/C(=N\OC(=O)c1ccc(F)cc1)c1ccc(F)c(F)c1	23	5	73*	92*	80*
O=C(Nc1nc2c(s1)CCCC2)c1ccc2ncsc2c1	-79	-148	28	12	29
Cc1c(C(=O)NCc2ccccc2C(F)(F)F)sc(=O)n1Cc1ccccc1C#N	6	0	nt	nt	nt
COCC(=O)OC1CCn2c1nc1c2C(=O)C(C)=C(NC(C)=O)C1=O (stereo not drawn)	96*	2	nt	nt	nt
O=C1C(NS(=O)(=O)c2cccs2)=C(N2CCOCC2)C(=O)c2ccccc21	42*	-1	1	6	-13
Cn1c(NC(=O)c2ccc(F)cc2)c(-c2ccccn2)c(=O)c2ccccc21	7	1	-4	9	-11
Cc1occc1C(=O)N/N=C/c1ccc(OCc2ccccc2)cc1	16	3	80*	90*	90*
O=[N+]([O-])c1ccc(O)c(C=Nc2ccc3nc(-c4ccccc4)[nH]c3c2)c1	-362	-21	37	64*	71*
Cn1nccc1C(=O)Nc1ccc(OC(=O)c2ccnn2C)cc1	10	11	-9	-4	-28
CNC(=O)COC(=O)/C=C/c1nc2ccccc2s1	1	2	-9	-8	-17
c1cncc(CN=C2Nc3ccccc3CS2)c1	9	1	-5	4	21
SMILES	SENP8 block-1	SENP1 FRET inh	SENP8 block-2	SENP7 inh	SENP6 inh
CC(=S)/C=C1\Sc2ccccc2N1C	29	-1	5	3	1
CC(C)[n+]1ccn(C2=C([O-])c3ccccc3C(=O)/C2=N\S(=O)(=O)c2ccccc2)c1	86*	0	16	16	43
COc1cc(C(=O)Nc2scc(-c3ccc(Br)cc3)c2C(=O)O)cc(OC)c1OC	-151	0	9	5	7
CN(C)c1ccc(Nc2nc(N)c3ccccc3n2)cc1	13	1	95*	99*	96*
CCOc1ccc(N=Nc2c(=O)[nH]n3c(C)cc(C)nc23)cc1	53*	8	-7	-14	-3
CC(C)CC(=O)N1CCN(c2ccc([N+](=O)[O-])c(NCc3ccccc3)c2)CC1	54*	2	-4	3	-12
O=C1NC(=O)C2(Br)Nc3ccc(Br)cc3C(=O)C2N1 (stereo not drawn)	12	0	nt	nt	nt
COc1ccc(-c2ccnc(-c3ccc(O)cc3)n2)cc1	4	1	-2	5	8
COc1cc(CNc2ncc(-c3ccc(Br)cc3)n2C)cc(OC)c1O	22	-9	-9	-10	8
NS(=O)(=O)c1ccc(NN=C2CCCCC2)c([N+](=O)[O-])c1	25	0	-7	0	-14
Cc1ccnc2nc(C(=O)OCC(=O)N(CC(C)C)C3CCS(=O)(=O)C3)nn12 (stereo not drawn)	7	2	-2	0	9
Cc1ccc(N=C2NC(=O)/C(=C/c3cccs3)S2)cc1C	17	36*	-10	-3	-25
Cc1nonc1C(=O)N/N=C/c1ccncc1	15	0	0	26	-14
Nc1[nH]n2c(=O)cc(-c3ccccc3)nc2c1N=Nc1ccc(S(N)(=O)=O)cc1	60*	6	5	8	17
Cc1cc(-n2cnnn2)ccc1C(C)C	3	0	2	1	-5
COC(=O)C(C)Oc1ccc2cc(-c3ccccc3)c(=O)oc2c1 (stereo not drawn)	-341	-15	-15	-2	5
O=c1c(O)c(-c2cc(O)c(O)c(O)c2)oc2cc(O)cc(O)c12	39*	84*	4	3	13
O=C(COC(=O)C1=NN(c2ccccc2)C(=O)CC1)Nc1nc(-c2ccc(F)cc2)cs1	28	0	35	44	14
O=c1ccc2cc3c([nH]c4ccc(Br)cc43)oc-2c1O	101*	12	0	17	32
Cc1cc(N=Nc2ccc(C)c(N=Nc3cc(C)c(N)cc3N)c2)c(N)cc1N	31	16	53*	6	52*
Cc1cccnc1Nc1nc(-c2ccccn2)cs1	-9	2	75*	77*	81*
CCOc1cc(/C=C2\SC(=S)N(NS(=O)(=O)c3ccc(C)cc3)C2=O)ccc1O	35	83*	24	3	46
N#C/C(=N\Nc1ccc(Cl)cc1)C(N)=S	46*	1	16	-32	33
CC1=C(C(=O)OC(C)(C)C)C(c2cccc3ccccc23)NC(=O)N1 (stereo not drawn)	16	1	-14	-8	-10
CC(NCC(=O)Nc1ccccc1C(=O)NC1CC1)c1ccc(S(C)(=O)=O)cc1 (stereo not drawn)	0	-1	-18	-5	-16
SMILES	SENP8 block-1	SENP1 FRET inh	SENP8 block-2	SENP7 inh	SENP6 inh
Cn1nccc1C(=O)N/N=C/c1cccnc1	15	0	61*	9	-13
O=C(CSc1nnc(SCc2ccc(Cl)cc2)s1)N/N=C/c1ccc(C(=O)O)cc1	13	0	65*	37	85*
CN(C(=O)c1ccco1)c1nnc(C23CC4CC(CC(C4)C2)C3)s1	2	2	-3	3	0
O=C(N/N=C/c1ccncc1)c1cccc(N/N=C/c2ccncc2)c1	2	1	-13	-1	0
Cc1cc(C)cc(NC(=O)CSc2nnc(CNC(=O)c3ccco3)n2C)c1	4	-2	-3	4	-11
COc1cc(CCNC2=CC(=O)c3ncccc3C2=O)ccc1O	97*	-1	nt	nt	nt
CN1CCN(/N=C/c2ccc(-c3ccc([N+](=O)[O-])cc3Cl)o2)CC1	36	79*	-7	-11	-14
COC(=O)c1c(NC(=O)c2ccccc2C(=O)O)sc2c1CCCC2	-42	1	nt	nt	nt
